≈ marks a conversion by molar mass, not a printed value. Starred links: 1 amine or outer side, 2 acyl side, 3 side chain; linkers in the order of their positions; H or OH if unused. Positions of bridges follow the written chain, without caps; N, C: chain ends. Non-standard residues stand in square brackets, D forms with d. Residues, ends and D or L forms follow the SMILES beside them. *: point of attachment. pTerphenylCO(4''-OnC5H11) = CCCCCOc1ccc(-c2ccc(-c3ccc(C(=O)*)cc3)cc2)cc1; Orn(4R-OH,5R-OH) = O=C([C@H](C[C@@H](O)[C@@H](O)N[*:3])N[*:1])[*:2]; hTyr(3S-OH,4S-OH) = N[C@H](C(=O)O)[C@H](O)[C@@H](O)c1ccc(O)cc1; Pro(3S-OH,4S-Me) = C[C@H]1CN[C@H](C(=O)O)[C@H]1O; Hyp = O=C(O)[C@@H]1C[C@@H](O)CN1
Legend:
[1] = test system: Nakaseomyces glabratus; assay: Antifungal activity against Candida glabrata 5376 infected in neutropenic ICR/Swiss mouse candidiasis model assessed as […] burden per kidney administered intraperitoneally every 48 hrs up to 4 days measured per 96 hrs; assay type: functional; conditions: Nakaseomyces glabratus, 5376, Kidney, ip
Method in brief: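 Neutropenic ICR/Swiss mice infected i.v. with the strain; therapy began 2 h later. Total doses of 1.25–320 mg/kg/96 h were given i.p. as 1, 2, 4 or 6 doses (q96h, q48h, q24h, q16h), three mice per regimen. Kidney CFU were counted after 4 days. Effect is the change from untreated controls at the end of therapy.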

[2] = test system: Candida albicans; assay: Antifungal activity against Candida albicans K-1 infected in neutropenic ICR/Swiss mouse candidiasis model assessed as dose required to maintain […] of 3.81 +/- 0.33 log10CFU per kidney administered intraperitoneally every 24 hrs up to 4 days measured per 24 hrs; assay type: functional
Method in brief: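 Neutropenic mice (cyclophosphamide sc 150 mg/kg day −4, 100 mg/kg day −1 and day +2) infected iv via tail vein, 2 h before therapy. Drug given ip in 0.2 ml, diluted from DMSO stock in 0.9% NaCl, q24h for 4 days over five dose levels (0.078–20 mg/kg/24 h), 3 mice per regimen. Kidney CFU on SDA. Static dose taken from a sigmoid Emax (Hill) fit.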

[3] = test system: Candida albicans; assay: Antifungal activity against Candida albicans 98-17 infected in neutropenic ICR/Swiss mouse candidiasis model assessed as dose required to maintain […] of 3.81 +/- 0.33 log10CFU per kidney administered intraperitoneally every 24 hrs up to 4 days measured per 24 hrs; assay type: functional
Method in brief: (§1)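 Neutropenic mice (cyclophosphamide sc on days −4, −1 and +2) were infected iv 2 h before therapy. Five total doses from 0.078 to 20 mg/kg/24 h were given ip q24h for 4 days, three mice per regimen. Kidney CFU were measured at the end of therapy. Static and 1-log-kill doses were derived from a Hill sigmoid dose-effect fit.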

[4] = test system: Candida albicans; assay: Antifungal activity against Candida albicans K-1 infected in neutropenic ICR/Swiss mouse candidiasis model assessed as dose required to maintain […] of 3.90 +/- 0.15 log10CFU per kidney administered intraperitoneally every 48 hrs up to 4 days measured per 96 hrs; assay type: functional
Method in brief: (§2)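 Neutropenic mice were infected iv with C. albicans K-1 2 h before therapy. Total doses of 1.25, 5, 20, 80 and 320 mg/kg/96 h were split into 1, 2, 4 or 6 ip doses (q96h, q48h, q24h, q16h), three mice per regimen. Effect is the log10 CFU/kidney relative to untreated controls at 96 h. Static and 1-log doses were taken from a Hill model fit.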

[5] = test system: Candida albicans; assay: Antifungal activity against Candida albicans 580 infected in neutropenic ICR/Swiss mouse candidiasis model assessed as dose required for 1-log10 reduction in […] per kidney administered intraperitoneally every 24 hrs up to 4 days measured per 24 hrs; assay type: functional; method in brief: as §1
[6] = test system: Nakaseomyces glabratus; assay: Antifungal activity against Candida glabrata 513 infected in neutropenic ICR/Swiss mouse candidiasis model assessed as dose required for 1-log10 reduction in […] per kidney administered intraperitoneally every 24 hrs up to 4 days measured per 24 hrs; assay type: functional
Method in brief: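 Neutropenic mouse disseminated candidiasis, with i.p. therapy starting 2 h after i.v. infection. Five total doses of 0.078–20 mg/kg/24 h were given q24h for 4 days, three mice per dose. Kidney CFU were counted at the end and compared with untreated controls. The dose giving a 1 log10 CFU/kidney reduction was derived from the sigmoid Hill dose–effect model.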

[7] = test system: Nakaseomyces glabratus; assay: Antifungal activity against Candida glabrata 33609 infected in neutropenic ICR/Swiss mouse candidiasis model assessed as dose required for 1-log10 reduction in […] per kidney administered intraperitoneally every 24 hrs up to 4 days measured per 24 hrs; assay type: functional; method in brief: as §1
[8] = test system: Candida albicans; assay: Antifungal activity against Candida albicans K-1 infected in neutropenic ICR/Swiss mouse candidiasis model assessed as […] burden per kidney administered intraperitoneally once every 96 hrs measured per 96 hrs; assay type: functional; conditions: K-1, Kidney, ip; method in brief: as §2
[9] = test system: Candida albicans; assay: Antifungal activity against Candida albicans K-1 assessed as partial growth inhibition after 24 hrs by CLSI end point method; assay type: functional; conditions: K-1, 24 h
Method in brief: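 CLSI M27-A2 broth dilution. Two end points read against the drug-free control well: partial inhibition (CLSI end point) and complete inhibition. Run in duplicate on four separate occasions; value is the mean. Drug stock in DMSO, diluted in 0.9% NaCl.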

[10] = test system: Nakaseomyces glabratus; assay: Antifungal activity against Candida glabrata 33616 assessed as complete growth inhibition after 24 hrs by CLSI end point method; assay type: functional; conditions: Nakaseomyces glabratus, 33616, 24 h
Method in brief: (§3)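 Two end points were read against the drug-free control well: partial growth inhibition (the CLSI end point) and complete inhibition. Run in duplicate on four separate occasions; the value is the mean. Drug stock was made in DMSO and diluted in 0.9% NaCl.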

[11] = test system: Nakaseomyces glabratus; assay: Antifungal activity against Candida glabrata 34341 assessed as complete growth inhibition after 24 hrs by CLSI end point method; assay type: functional; conditions: Nakaseomyces glabratus, 34341, 24 h; method in brief: as §3
[12] = test system: Nakaseomyces glabratus; assay: Antifungal activity against Candida glabrata 35315 assessed as complete growth inhibition after 24 hrs by CLSI end point method; assay type: functional; conditions: Nakaseomyces glabratus, 35315, 24 h; method in brief: as §3
[13] = test system: Nakaseomyces glabratus; assay: Antifungal activity against Candida glabrata 33609 infected in neutropenic ICR/Swiss mouse candidiasis model assessed as fungal count per kidney administered 2 hrs postinfection measured up to 48 hrs; assay type: functional
Method in brief: (§4)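 Female ICR/Swiss mice (23–27 g) made neutropenic with cyclophosphamide s.c. (150 mg/kg day −4, 100 mg/kg day −1, 100 mg/kg day +2). Infected by tail vein with 0.1 ml inoculum (~6.1 log10 CFU/ml). Kidneys of untreated mice were homogenised and plated on SDA for 24 h at 35°C. Growth over 48 h is given as log10 CFU/kidney.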

[14] = test system: Nakaseomyces glabratus; assay: Antifungal activity against Candida glabrata 35315 infected in neutropenic ICR/Swiss mouse candidiasis model assessed as fungal count per kidney administered 2 hrs postinfection measured up to 48 hrs; assay type: functional; method in brief: as §4
[15] = test system: Nakaseomyces glabratus; assay: Antifungal activity against Candida glabrata 37661 assessed as complete growth inhibition after 24 hrs by CLSI end point method; assay type: functional; conditions: Nakaseomyces glabratus, 37661, 24 h; method in brief: as §3
[16] = test system: Nakaseomyces glabratus; assay: Antifungal activity against Candida glabrata 37661 infected in neutropenic ICR/Swiss mouse candidiasis model assessed as fungal count per kidney administered 2 hrs postinfection measured up to 48 hrs; assay type: functional; method in brief: as §4
[17] = Elimination half life in serum of neutropenic ICR/Swiss mouse candidiasis model at 80 mg/kg, ip by reverse-phase high-pressure liquid chromatography; assay type: ADME, organism-based; design: dose 80 mg/kg, route intraperitoneal; conditions: read-out: beta t1/2 (converted)
Method in brief: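 Infected neutropenic ICR/Swiss mice given single ip doses (5, 20 or 80 mg/kg; 0.2 ml); serum from three isoflurane-anaesthetised mice at 1, 4, 8, 12, 24 and 48 h, stored at −80°C, assayed by reverse-phase HPLC with fluorescence detection, loratadine internal standard, linear 10–50,000 ng/ml. Noncompartmental analysis; half-life by nonlinear least squares.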

[18] = Protein binding in Candida albicans K-1 infected neutropenic ICR/Swiss mouse serum after 30 mins by arithmetic dilution method; assay type: ADME, organism-based; conditions: read-out: PB (converted)
[19] = test system: Nakaseomyces glabratus; assay: Antifungal activity against Candida glabrata 5376 infected in neutropenic ICR/Swiss mouse candidiasis model assessed as dose required to maintain […] of 3.71 +/- 0.21 log10CFU per kidney administered intraperitoneally once every 96 hrs measured per 96 hrs

## CCCCCOc1ccc(-c2ccc(-c3ccc(C(=O)N[C@H]4C[C@@H](O)[C@@H](O)NC(=O)[C@@H]5[C@@H](O)[C@@H](C)CN5C(=O)[C@H]([C@@H](C)O)NC(=O)[C@H]([C@H](O)[C@@H](O)c5ccc(O)cc5)NC(=O)[C@@H]5C[C@@H](O)CN5C(=O)[C@H]([C@@H](C)O)NC4=O)cc3)cc2)cc1 [ANIDULAFUNGIN] ({pTerphenylCO(4''-OnC5H11)}-[Orn(4R-OH,5R-OH)]T[Hyp][hTyr(3S-OH,4S-OH)]T[Pro(3S-OH,4S-Me)]; lactam 1-C)
[1]
  ED50: 13.4 mg/kg
[2]
  Activity: 1.25 mg/kg
[3]
  Activity: 1.15 mg/kg
[4]
  Activity: 5.01 mg/kg
[5]
  Activity: 2.31 mg/kg
[6]
  Activity: 4.13 mg/kg
[7]
  Activity: 4.21 mg/kg
[8]
  ED50: 2.13 mg/kg
[9]
  MIC: 0.015 µg/mL (≈ 0.0132 µM)
[10]
  MIC: 2 µg/mL (≈ 1.75 µM)
[11]
  MIC: 1 µg/mL (≈ 0.877 µM)
[12]
  MIC: 1 µg/mL (≈ 0.877 µM)
[13]
  log10cfu: 2.37
[14]
  log10cfu: 0.97
[15]
  MIC: 2 µg/mL (≈ 1.75 µM)
[16]
  log10cfu: 0.96
[17]
  half-life: 24 h
[18]
  fraction unbound at 0.5 h: 0.2
[19]
  Activity: 9.06 mg/kg

From ChEMBL document CHEMBL1153564 (Antimicrob Agents Chemother, 2008)
